Data set [1] deals with AML12. The data set is described as follows: Cytotoxicity against mouse AML12 cells assessed as cell viability at 5 uM measured after 24 hrs by MTT assay. The format is cell-based. The following applies: aml12, 24 h. Background: Tetrazolium dyes change colour on reduction, which living cells bring about.
Data set [2] has as its system AML12. Description: Cytotoxicity against mouse AML12 cells assessed as cell viability at 10 uM measured after 24 hrs by MTT assay. The format is cell-based. Particulars: aml12, 24 h.
Data set [3] relates to AML12. Description: Activation of CPT1A in mouse AML12 cells assessed as inhibition of oleic acid-induced lipid accumulation using L-carnitine and palmitoyl CoA as substrates pretreated with ETO for 6 hrs followed by addition of compound at 40 uM measured after 48 hrs by […] reagent based enzymatic assay. The format is cell-based. The essentials: (§1)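 Lysates of AML12 cells grown in medium with 0.15 mM oleic acid. Cells pretreated 6 h with ETO or with DMSO, then exposed to compound for 24 h (legend says 48 h). Lysis by sonication in 0.5 M Tris, 0.15 M KCl and protease inhibitors. Protein measured by Bradford. Activity expressed as nmol CoA-SH released per min per mg protein. Mean ± SEM, n = 3.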

The test system of data set [4] is AML12. The data set is described as follows: Activation of CPT1A in mouse AML12 cells assessed as inhibition of oleic acid-induced lipid accumulation using L-carnitine and palmitoyl CoA as substrates pretreated with ETO for 6 hrs followed by addition of compound at 20 uM measured after 48 hrs by […] reagent based enzymatic assay. It counts as cell-based. In a few lines: as §1

For data set [5], the system named is AML12. Description: Activation of CPT1A in mouse AML12 cells assessed as inhibition of oleic acid-induced lipid accumulation using L-carnitine and palmitoyl CoA as substrates at 40 uM measured after 48 hrs by […] reagent based enzymatic assay relative to control. The format is cell-based. Particulars: filed as activator. In a few lines: as §1
For data set [6], the system named is AML12. The data set is described as follows: Activation of CPT1A in mouse AML12 cells assessed as inhibition of oleic acid-induced lipid accumulation using L-carnitine and palmitoyl CoA as substrates at 20 uM measured after 48 hrs by […] reagent based assay relative to control. Particulars: filed as activator. The format is cell-based. The essentials: as §1

The subject of data set [7] is AML12. The data set is described as follows: Cytotoxicity against mouse AML12 cells assessed as cell viability at 40 uM measured after 24 hrs by MTT assay. It counts as cell-based. Particulars: aml12, 24 h.
The test system of data set [8] is AML12. The data set is described as follows: Inhibition of oleic acid-induced lipid accumulation in mouse AML12 cells with siRNA-induced CPT1A knockdown at 40 uM measured after 24 hrs by Oil red O staining based microscopic assay. The format is functional, cell-based. The essentials:
(§2)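 AML12 cells either transfected with siRNA against CPT1A or pretreated with 20 μM etomoxir, with negative-control comparison. Cells then loaded with oleic acid and exposed to compound at 40 μM for 24 h. Lipid read by Oil Red O staining with image quantification. Mean ± SEM, n = 3.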

For data set [9], the system named is AML12. Description: Inhibition of oleic acid-induced lipid accumulation in mouse AML12 cells assessed as increased expression of CPT1A preincubated with ETO at 40 uM measured after 24 hrs by Oil red O staining based microscopic assay. It counts as functional, cell-based. The essentials:
as §2

Data set [10] concerns AML12. The data set is described as follows: Inhibition of oleic acid-induced lipid accumulation in mouse AML12 cells with Si-RNA-induced ACSL1 knockdown. It counts as functional, cell-based.
Data set [11] concerns AML12. The data set is described as follows: Inhibition of oleic acid-induced lipid accumulation in mouse AML12 cells with Si-RNA-induced ECHS1 knockdown. The format is functional, cell-based.
In data set [12] the test system is AML12. The data set is described as follows: Inhibition of oleic acid-induced lipid accumulation in mouse AML12 cells with Si-RNA-induced FADS3 knockdown. The format is functional, cell-based.
Data set [13] concerns AML12. Description: Cytotoxicity against mouse AML12 cells assessed as cell viability at 20 uM measured after 24 hrs by MTT assay. Particulars: aml12, 24 h. The format is cell-based.
For data set [14], the system named is AML12. The data set is described as follows: Inhibition of oleic acid-induced lipid accumulation in mouse AML12 cells at 20 uM preincubated with oleic acid for 24 hrs followed by addition of compounds and measured after 24 hrs by Oil red O staining based microscopic assay. It counts as functional, cell-based. In a few lines:
(§3)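 Normal mouse liver AML12 cells loaded with 0.15 mM oleic acid in BSA to induce lipid droplets, then given compound for 24 h. DMSO vehicle as control. Stained with Oil Red O and quantified by image analysis. Mean ± SEM, n = 3.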

In data set [15] the test system is AML12. The data set is described as follows: Inhibition of oleic acid-induced lipid accumulation in mouse AML12 cells at 40 uM preincubated with oleic acid for 24 hrs followed by addition of compounds and measured after 24 hrs by Oil red O staining based microscopic assay. It counts as functional, cell-based. In a few lines: as §3

This passage reports Activity, fold change (FC) and inhibition results from ChEMBL document CHEMBL5053559, “Photoaffinity-Based Chemical Proteomics Reveals 7-Oxocallitrisic Acid Targets CPT1A to Trigger Lipogenesis Inhibition” (ACS Med Chem Lett, 2021).

Structures are written as SMILES. Activity calls are given as the source filed them. The calls are words filed in the database; no cut-off is given here.

In the case of `CC(C)c1ccc2c(c1)C(=O)C[C@H]1[C@](C)(C(=O)O)CCC[C@]21C`, the Activity result in data set [1], in [2], in data set [7] and in data set [13] was “Non-Toxic” in each case. Moreover, the outcome in data set [3] and in data set [4] was inactive. In addition, the results for the fold change (FC) in data set [5] and in data set [6] were 1.6 and 1.5, respectively. Moreover, the inhibition result in [8] and in data set [9] was “inactive” each time. Further, the inhibition result in data set [10], in data set [11], in [12], in [14] and in data set [15] was “Active” throughout.
